Experimental data pooled from the literature.
Each line is one published result; the experiments were not run side by side.
PDE3A: cGMP-inhibited 3',5'-cyclic phosphodiesterase 3A (PDE3A, Homo sapiens, UniProt Q14432)

SMILES | target | assay | setting | inhibition
Clc1ccc2c(C3CCN(CCc4c[nH]c5ccccc45)CC3)c[nH]c2c1 | PDE3A | enzyme activity, inhibitor | 10 µM | -1%
CCN(CC)CCCC[C@H](NC(=O)[C@H](CC(C)C)NC(=O)[C@H](C)NC(=O)[C@H](Cc1ccccc1)NC(=O)c1ccc(C(C)(C)C)cc1)C(=O)N[C@@H](CO)C(=O)OC | Nociceptin receptor (OPRL1, Homo sapiens, UniProt P41146) | ligand displacement, radioligand | 10 µM | 23%
Cn1cc(-c2cccc(N3CCc4c(sc5c4CC(C)(C)C5)C3=O)c2CO)cc(Nc2ccncn2)c1=O | Leucine-rich repeat serine/threonine-protein kinase 2 (LRRK2, Homo sapiens, UniProt Q5S007, G2019S) | enzyme activity, inhibitor | 1 µM | -15%
N=C(N)c1ccc2cc(OC(=O)c3ccc(N=C(N)N)cc3)ccc2c1 | Ataxin-3 (ATXN3, Homo sapiens, UniProt P54252) | enzyme activity, inhibitor | 10 µM | 0%
c1ccc(C(NCCNC(c2ccccc2)c2ccccc2)c2ccccc2)cc1 | PDE3A | cell-free assay, inhibitor | 10 µM | 0%
C#Cc1n[nH]c2c(-c3cn([C@@H](C)c4ccccn4)c(=O)[nH]c3=O)cc(F)cc12 | Mitogen-activated protein kinase 14 (MAPK14, Homo sapiens, UniProt Q16539) | enzyme activity, inhibitor | 0.1 µM | 4%
C[C@H](C(=O)N[C@H]1COc2ccccc2[C@@H]1S(C)(=O)=O)c1ccc(F)cc1 | PDE3A | cell-free assay, inhibitor | 10 µM | -9%
C#Cc1n[nH]c2c(-c3cn([C@@H](C)c4ccccc4)c(=O)[nH]c3=O)cc(F)cc12 | Leucine-rich repeat serine/threonine-protein kinase 2 (LRRK2, Homo sapiens, UniProt Q5S007) | enzyme activity, inhibitor | 0.1 µM | 3.8%
COc1cc(Nc2ncc(F)c(Nc3ccc4c(n3)NC(=O)C(C)(C)O4)n2)cc(OC)c1OC | Serine/threonine-protein kinase RIO2 (RIOK2, Homo sapiens, UniProt Q9BVS4) | binding | 10 µM | 83%
Cn1cc(-c2cc(F)cc(N3CCn4c(cc5c4CCCC5)C3=O)c2CO)cc(Nc2ccc(N3CCN(C4COC4)CC3)cn2)c1=O | Serine/threonine-protein kinase TAO2 (TAOK2, Homo sapiens, UniProt Q9UL54) | enzyme activity, inhibitor | 0.1 µM | 7%
O=C(Nc1cccnn1)N1CCN([C@@H]2CCOc3cc(C(F)(F)F)ccc32)CC1 | PDE3A | cell-free assay | 20 µM | 4%
